# Key:
# Hs-578T = experiment: Growth inhibition of human Hs578T cells after 48 hrs by sulforhodamine B assay; format: functional
# Method in brief: (§1)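 Run in the National Cancer Institute 60-cell-line panel screen. Viability was read by sulforhodamine B staining of total protein content, so it reflects cell number rather than metabolic activity. Values are reported as GI50.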
# HT-29 = experiment: Growth inhibition of human HT-29 cells after 48 hrs by sulforhodamine B assay; format: functional; details: HT-29, 48 h; method in brief: as §1
# [1] = Therapeutic index, ratio of IC50 for human CD34-positive blood stem/progenitor cells to IC50 for human MA9.3 cells; details: CD34-positive blood stem/progenitor cells versus MA9.3 cells, read-out: Ratio IC50
# Method in brief: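 Cytotoxicity was measured in parallel on non-cancerous human CD34+ blood stem/progenitor cells (UCB) and on the MA9.3 AML line, which was made by introducing the MLL-AF9 oncogene into human CD34+ cells. The index is IC50 in CD34+ cells divided by IC50 in MA9.3, reported as mean ± error.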
# COLO 205 = experiment: Growth inhibition of human COLO205 cells after 48 hrs by sulforhodamine B assay; format: functional; details: COLO 205, 48 h; method in brief: as §1
# RXF 393 = experiment: Growth inhibition of human RXF393 cells after 48 hrs by sulforhodamine B assay; format: functional; details: RXF 393, 48 h; method in brief: as §1
# MDA-MB-435 = experiment: Growth inhibition of human MDA-MB-435 cells after 48 hrs by sulforhodamine B assay; format: functional; details: MDA-MB-435, 48 h; method in brief: as §1
# MDA-MB-231 = experiment: Growth inhibition of human MDA-MB-231 cells after 48 hrs by sulforhodamine B assay; format: functional; details: MDA-MB-231, 48 h; method in brief: as §1
# SK-OV-3 = experiment: Growth inhibition of human SKOV3 cells after 48 hrs by sulforhodamine B assay; format: functional; details: SK-OV-3, 48 h; method in brief: as §1
# HCT-116 = experiment: Growth inhibition of human HCT116 cells after 48 hrs by sulforhodamine B assay; format: functional; details: HCT-116, 48 h; method in brief: as §1
# 786-0 = experiment: Growth inhibition of human 786-0 cells after 48 hrs by sulforhodamine B assay; format: functional; details: 786-0, 48 h; method in brief: as §1
# SR = experiment: Growth inhibition of human SR cells after 48 hrs by sulforhodamine B assay; format: functional
# Method in brief: (§2)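 Run within the National Cancer Institute 60-cell-line panel. Viability was read by sulforhodamine B staining of total cellular protein, as a measure of cell number rather than metabolic activity. GI50 values were taken from the panel data.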
# M14 = experiment: Growth inhibition of human M14 cells after 48 hrs by sulforhodamine B assay; format: functional; details: M14, 48 h; method in brief: as §1
# U-251 = experiment: Growth inhibition of human U251 cells after 48 hrs by sulforhodamine B assay; format: functional; details: U-251, 48 h; method in brief: as §2
# UACC-257 = experiment: Growth inhibition of human UACC257 cells after 48 hrs by sulforhodamine B assay; format: functional; details: UACC-257, 48 h; method in brief: as §2
# SK-MEL-2 = experiment: Growth inhibition of human SK-MEL-2 cells after 48 hrs by sulforhodamine B assay; format: functional; details: SK-MEL-2, 48 h; method in brief: as §1
# CAKI-1 = experiment: Growth inhibition of human CAKI-1 cells after 48 hrs by sulforhodamine B assay; format: functional; details: CAKI-1, 48 h; method in brief: as §1
# PC-3 = experiment: Growth inhibition of human PC3 cells after 48 hrs by sulforhodamine B assay; format: functional; details: PC-3, 48 h; method in brief: as §1
# MCF7 = experiment: Growth inhibition of human MCF7 cells after 48 hrs by sulforhodamine B assay; format: functional; details: MCF7, 48 h; method in brief: as §1
# SF-539 = experiment: Growth inhibition of human SF539 cells after 48 hrs by sulforhodamine B assay; format: functional; details: SF-539, 48 h; method in brief: as §1
# NCI-H522 = experiment: Growth inhibition of human NCI-H522 cells after 48 hrs by sulforhodamine B assay; format: functional; details: NCI-H522, 48 h; method in brief: as §1
# LOX IMVI = experiment: Growth inhibition of human LOXIMVI cells after 48 hrs by sulforhodamine B assay; format: functional; method in brief: as §1
# [2] = Cytotoxicity against human CD34-positive blood stem/progenitor cells after 48 hrs by MTT assay; format: cell-based
# Method in brief: (§3)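 Non-transformed human CD34+ blood stem/progenitor cells from umbilical cord blood were run alongside MA9.3, an AML line made by introducing the MLL-AF9 oncogene into human CD34+ cells. IC50 was determined on each cell type. Therapeutic index is the ratio between the MA9.3 and CD34+ IC50 values.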
# HOP-92 = experiment: Growth inhibition of human HOP92 cells after 48 hrs by sulforhodamine B assay; format: functional; details: HOP-92, 48 h; method in brief: as §1
# MDA-MB-468 = experiment: Growth inhibition of human MDA-MB-468 cells after 48 hrs by sulforhodamine B assay; format: functional; details: MDA-MB-468, 48 h; method in brief: as §1
# HOP-62 = experiment: Growth inhibition of human HOP62 cells after 48 hrs by sulforhodamine B assay; format: functional; details: HOP-62, 48 h; method in brief: as §1
# [3] = Growth inhibition of human HCC2998 cells after 48 hrs by sulforhodamine B assay; format: functional; details: HCC 2998, 48 h; method in brief: as §1
# SF-268 = experiment: Growth inhibition of human SF268 cells after 48 hrs by sulforhodamine B assay; format: functional; details: SF-268, 48 h; method in brief: as §1
# OVCAR-5 = experiment: Growth inhibition of human OVCAR5 cells after 48 hrs by sulforhodamine B assay; format: functional; details: OVCAR-5, 48 h; method in brief: as §1
# NCI-H322M = experiment: Growth inhibition of human NCI-H322M cells after 48 hrs by sulforhodamine B assay; format: functional; method in brief: as §1
# SK-MEL-5 = experiment: Growth inhibition of human SK-MEL-5 cells after 48 hrs by sulforhodamine B assay; format: functional; details: SK-MEL-5, 48 h; method in brief: as §1
# T47D = experiment: Growth inhibition of human T47D cells after 48 hrs by sulforhodamine B assay; format: functional; method in brief: as §2
# A498 = experiment: Growth inhibition of human A498 cells after 48 hrs by sulforhodamine B assay; format: functional; details: A498, 48 h; method in brief: as §1
# IGROV-1 = experiment: Growth inhibition of human IGROV1 cells after 48 hrs by sulforhodamine B assay; format: functional; details: IGROV-1, 48 h; method in brief: as §1
# NCI-H226 = experiment: Growth inhibition of human NCI-H226 cells after 48 hrs by sulforhodamine B assay; format: functional; details: NCI-H226, 48 h; method in brief: as §1
# SW-620 = experiment: Growth inhibition of human SW620 cells after 48 hrs by sulforhodamine B assay; format: functional; details: SW-620, 48 h; method in brief: as §2
# KM12 = experiment: Growth inhibition of human KM12 cells after 48 hrs by sulforhodamine B assay; format: functional; details: KM12, 48 h; method in brief: as §1
# RPMI-8226 = experiment: Growth inhibition of human RPMI8226 cells after 48 hrs by sulforhodamine B assay; format: functional; details: RPMI-8226, 48 h; method in brief: as §1
# ACHN = experiment: Growth inhibition of human ACHN cells after 48 hrs by sulforhodamine B assay; format: functional; method in brief: as §1
# SNB-19 = experiment: Growth inhibition of human SNB19 cells after 48 hrs by sulforhodamine B assay; format: functional; details: SNB-19, 48 h; method in brief: as §2
# [4] = Cytotoxicity against human MA9.3 cells after 48 hrs by MTT assay; format: functional, cell-based; method in brief: as §3
# BT-549 = experiment: Growth inhibition of human BT549 cells after 48 hrs by sulforhodamine B assay; format: functional; details: BT-549, 48 h; method in brief: as §1
# DU-145 = experiment: Growth inhibition of human DU145 cells after 48 hrs by sulforhodamine B assay; format: functional; details: DU-145, 48 h; method in brief: as §1
# MOLT-4 = experiment: Growth inhibition of human MOLT4 cells after 48 hrs by sulforhodamine B assay; format: functional; details: MOLT-4, 48 h; method in brief: as §1
smiles,measurement,setting,value
Oc1ccc(OCCN(CCOc2ccc(O)cc2)c2ccccc2)cc1,GI50,Hs-578T,14.5 µM
same,GI50,HT-29,14.5 µM
same,selectivity ratio,[1],5.3
same,GI50,COLO 205,20 µM
same,GI50,RXF 393,2.6 µM
same,GI50,MDA-MB-435,2.6 µM
same,GI50,MDA-MB-231,0.9 µM
same,GI50,SK-OV-3,7.2 µM
same,GI50,HCT-116,4.1 µM
same,GI50,786-0,3.6 µM
same,GI50,SR,0.5 µM
same,GI50,M14,1.6 µM
same,GI50,U-251,3 µM
same,GI50,UACC-257,12.6 µM
same,GI50,SK-MEL-2,11.8 µM
same,GI50,CAKI-1,0.4 µM
same,GI50,PC-3,6 µM
same,GI50,MCF7,2.2 µM
same,GI50,SF-539,2.8 µM
same,GI50,NCI-H522,2 µM
same,GI50,LOX IMVI,2.2 µM
same,IC50,[2],16 µM
same,GI50,HOP-92,3.7 µM
same,GI50,MDA-MB-468,10 µM
same,GI50,HOP-62,8.9 µM
same,GI50,[3],4.7 µM
same,GI50,SF-268,3.2 µM
same,GI50,OVCAR-5,11.5 µM
same,GI50,NCI-H322M,11 µM
same,GI50,SK-MEL-5,2.6 µM
same,GI50,T47D,10.2 µM
same,GI50,A498,5.3 µM
same,GI50,IGROV-1,3.6 µM
same,GI50,NCI-H226,11.2 µM
same,GI50,SW-620,10 µM
same,GI50,KM12,4.7 µM
same,GI50,RPMI-8226,3.8 µM
same,GI50,ACHN,0.4 µM
same,GI50,SNB-19,11.2 µM
same,IC50,[4],3 µM
same,GI50,BT-549,6.6 µM
same,GI50,DU-145,3.2 µM
same,GI50,MOLT-4,1.3 µM
CN(CCCOc1ccc(O)cc1)c1ccccc1,GI50,Hs-578T,3.1 µM
same,GI50,HT-29,5.6 µM
same,selectivity ratio,[1],7.7
same,GI50,COLO 205,13.8 µM
same,GI50,RXF 393,2.1 µM
same,GI50,MDA-MB-435,6.6 µM
same,GI50,MDA-MB-231,6.9 µM
same,GI50,SK-OV-3,11.5 µM
same,GI50,HCT-116,3.5 µM
same,GI50,786-0,1.9 µM
same,GI50,SR,2.5 µM
same,GI50,M14,1.7 µM
same,GI50,U-251,1.7 µM
same,GI50,UACC-257,8.1 µM
same,GI50,SK-MEL-2,10.5 µM
same,GI50,CAKI-1,0.3 µM
same,GI50,PC-3,2.1 µM
same,GI50,MCF7,2.6 µM
same,GI50,SF-539,0.6 µM
same,GI50,NCI-H522,2.8 µM
same,GI50,LOX IMVI,2.8 µM
same,IC50,[2],5.4 µM
same,GI50,HOP-92,0.5 µM
same,GI50,MDA-MB-468,3.3 µM
same,GI50,HOP-62,10.5 µM
same,GI50,[3],11.2 µM
same,GI50,SF-268,2.2 µM
same,GI50,OVCAR-5,7.8 µM
same,GI50,NCI-H322M,12.6 µM
same,GI50,SK-MEL-5,2.1 µM
same,GI50,T47D,4.6 µM
same,GI50,A498,2.6 µM
same,GI50,IGROV-1,4.1 µM
same,GI50,NCI-H226,10.5 µM
same,GI50,SW-620,1.3 µM
same,GI50,KM12,4.3 µM
same,GI50,RPMI-8226,1.2 µM
same,GI50,ACHN,0.3 µM
same,GI50,SNB-19,7.9 µM
same,IC50,[4],0.7 µM
same,GI50,BT-549,1.7 µM
same,GI50,DU-145,2.8 µM
same,GI50,MOLT-4,2 µM
